Assay results published in ChEMBL document CHEMBL1125776, “Enantioselective and diastereoselective hydroxylation of bufuralol. Absolute configuration of the 7-(1-hydroxyethyl)-2-[1-hydroxy-2-(tert-butylamino)ethyl]benzofurans, the benzylic hydroxylation metabolites” (J Med Chem, 1991).

Columns and labels:
Homo sapiens [1] = organism: Homo sapiens; assay: Mean of rate of formation in all human liver microsomes.; format: functional, organism-based; set-up: unit not given here
How it was run: (§1)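 Human liver microsomes from frozen bank tissue, washed and resuspended in 100 mM potassium phosphate/20% glycerol/1 mM EDTA, pH 7.4. Incubated with (1'R)- or (1'S)-bufuralol 200 μM, 3 mg protein, NADP+ 1 mM, glucose 6-phosphate 20 mM, MgCl2 10 mM, G6PDH 5 units, 0.20 M phosphate pH 7.4, 37 °C, 30 min. Benzylic alcohols derivatized with (R)-PEIC, reversed-phase HPLC at 248 nm against internal standard, calibration 2-10 μg.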

Homo sapiens [2] = organism: Homo sapiens; assay: Compound was tested for the rate of formation in human liver microsomes 116; format: functional; how it was run: as §1
Homo sapiens [3] = organism: Homo sapiens; assay: Compound was tested for the rate of formation in human liver microsomes 112; format: functional; how it was run: as §1
Homo sapiens [4] = organism: Homo sapiens; assay: Compound was tested for the rate of formation in human liver microsomes 108; format: functional; how it was run: as §1
Rattus norvegicus = organism: Rattus norvegicus; assay: Compound was tested for the rate of formation in rat liver microsomes; format: functional
How it was run: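 Liver microsomes from male Sprague-Dawley rats (~150 g) prepared at 0-4 °C. Incubated with (1'R)- or (1'S)-bufuralol 200 μM, 3 mg protein, NADP+ 1 mM, glucose 6-phosphate 20 mM, MgCl2 10 mM, G6PDH 5 units, 0.20 M phosphate pH 7.4, 37 °C, 30 min. Alcohol diastereomers derivatized with (R)-PEIC, reversed-phase HPLC at 248 nm against internal standard, calibration 10-60 μg.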

Homo sapiens [5] = organism: Homo sapiens; assay: Compound was tested for the rate of formation in human liver microsomes 114; format: functional; how it was run: as §1

Row | Compound | Mean (Homo sapiens [1]) | Rate of formation (pM min-1 (mg of protein)-1) (Homo sapiens [2]) | Rate of formation (pM min-1 (mg of protein)-1) (Homo sapiens [3]) | Rate of formation (pM min-1 (mg of protein)-1) (Homo sapiens [4]) | Rate of formation (pM min-1 (mg of protein)-1) (Rattus norvegicus) | Rate of formation (pM min-1 (mg of protein)-1) (Homo sapiens [5])
1 | C[C@H](O)c1cccc2cc([C@H](O)CNC(C)(C)C)oc12 | 266 | 355 | 136 | 363 | 500 | 211
2 | C[C@@H](O)c1cccc2cc([C@H](O)CNC(C)(C)C)oc12 | 66.5 | 75.3 | 54.5 | 74.5 | 2270 | 61.7
3 | C[C@@H](O)c1cccc2cc([C@@H](O)CNC(C)(C)C)oc12 | 70.2 | 83.3 | 48.9 | 86.5 | 741 | 62.1
4 | C[C@H](O)c1cccc2cc([C@@H](O)CNC(C)(C)C)oc12 | 66.6 | 74.9 | 32 | 101 | 96.1 | 58.8
